Assay results taken from ChEMBL document CHEMBL1147206, “Synthetic cinnamylphenol derivatives as cancer chemopreventive agents” (2007).

Assays:
Human gammaherpesvirus 4 [1] = test: TPA-induced EBV early antigen activation in Raji cells at 32 nmol relative to control
Raji [2] = test: Survival of Raji cells at 32 nmol by trypan blue staining method; format: functional, Homo sapiens
In short: (§1)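 Raji cells (EBV genome-carrying, non-producer) grown to 10⁶ cells/mL, centrifuged, resuspended in RPMI 1640 with 10% FCS, 4 mM n-butyric acid and 32 pmol TPA (20 ng/mL), plus test compound in DMSO (32, 16, 3.2 or 0.32 nmol; 1000–10 mol ratio/TPA). Incubated 37 °C, 48 h; viability counted by hemocytometer with Trypan Blue; ≥60% survival required.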

Raji [3] = test: Survival of Raji cells at 16 nmol by trypan blue staining method; format: functional, Homo sapiens
In short: as §1

Raji [4] = test: Survival of Raji cells at 3.2 nmol by trypan blue staining method; format: functional, Homo sapiens
In short: as §1

Raji [5] = test: Survival of Raji cells at 0.32 nmol by trypan blue staining method; format: functional, Homo sapiens
In short: as §1

Human gammaherpesvirus 4 [6] = test: TPA-induced EBV early antigen activation in Raji cells at 0.32 nmol relative to control
Human gammaherpesvirus 4 [7] = test: TPA-induced EBV early antigen activation in Raji cells at 3.2 nmol relative to control
Human gammaherpesvirus 4 [8] = test: TPA-induced EBV early antigen activation in Raji cells at 16 nmol relative to control
Mus musculus [9] = species on record: Mus musculus; test: Inhibition of TPA-induced skin tumor in SENCAR mouse assessed as reduction of skin papilloma at 85 nmol after 10 weeks; format: functional; set-up: scale not given: the % may be the effect or the level left
Mus musculus [10] = species on record: Mus musculus; test: Inhibition of TPA-induced skin tumor in SENCAR mouse assessed as reduction of skin papilloma at 85 nmol after 20 weeks; format: functional; set-up: scale not given: the % may be the effect or the level left

Row | Compound | EBV-EA activation (Human gammaherpesvirus 4 [1]) [%] | Survival (Raji [2]) [%] | Survival (Raji [3]) [%] | Survival (Raji [4]) [%] | Survival (Raji [5]) [%] | EBV-EA activation (Human gammaherpesvirus 4 [6]) [%] | EBV-EA activation (Human gammaherpesvirus 4 [7]) [%] | EBV-EA activation (Human gammaherpesvirus 4 [8]) [%] | Activity (Mus musculus [9]) [%] | Activity (Mus musculus [10]) [%]
1 | COc1cc(/C=C/Cc2ccc(O)c(O)c2OC)ccc1OC(C)=O | 9.4 | 60 | >80 | >80 | >80 | 100 | 74 | 36.1 | – | –
2 | COc1ccc(C/C=C/c2ccccc2)c(OC)c1O | 14.1 | 60 | >80 | >80 | >80 | 100 | 76.9 | 41.2 | – | –
3 | COc1cc(/C=C/Cc2ccc(O)c(O)c2OC)ccc1O | 7.5 | 60 | >80 | >80 | >80 | 95.7 | 70.2 | 43.7 | – | –
4 | COc1cc(/C=C/Cc2ccc(OC)c(OCC=C(C)C)c2O)ccc1O | 0 | 70 | >80 | >80 | >80 | 87.1 | 64.2 | 28.3 | – | –
5 | COc1cc(/C=C/Cc2ccc(OC)c(O)c2OCC=C(C)C)ccc1O | 0 | 70 | >80 | >80 | >80 | 88.1 | 63.2 | 27.8 | – | –
6 | COc1ccc(C/C=C/c2ccccc2)c(O)c1 | 20.7 | 60 | >80 | >80 | >80 | 100 | 73.7 | 45.1 | – | –
7 | COc1c(C/C=C/c2ccccc2)ccc(O)c1C/C=C/c1ccccc1 | 12.8 | 60 | >80 | >80 | >80 | 100 | 68.2 | 41.5 | – | –
8 | COc1cc(O)ccc1C/C=C/c1ccccc1 | 18.1 | 60 | >80 | >80 | >80 | 100 | 73.2 | 44.7 | – | –
9 | COc1ccc(C/C=C/c2ccccc2)c(O)c1O | 10.8 | 60 | >80 | >80 | >80 | 100 | 71.5 | 42.5 | – | –
10 | COc1ccc(C/C=C/c2ccccc2)c(O)c1OC | 13.3 | 60 | >80 | >80 | >80 | 100 | 76.2 | 45.5 | – | –
11 | COc1c(C/C=C/c2ccccc2)cc(C/C=C/c2ccccc2)c(O)c1OC | 15.9 | 60 | >80 | >80 | >80 | 100 | 75.6 | 46.4 | – | –
12 | COc1c(C/C=C/c2ccccc2)cc(C/C=C/c2ccccc2)c(OC)c1OC | 12.6 | 60 | >80 | >80 | >80 | 100 | 75.2 | 39.8 | – | –
13 | COc1c(C/C=C/c2ccccc2)ccc(OCC=C(C)C)c1OC | 0 | 70 | >80 | >80 | >80 | 91.5 | 68.2 | 29.8 | – | –
14 | COc1cc(/C=C/Cc2ccc(OC)c(O)c2O)ccc1O | 8.7 | 60 | >80 | >80 | >80 | 95.7 | 73.2 | 45.5 | – | –
15 | COc1cc(/C=C/Cc2ccc(OC)c(OCC=C(C)C)c2OCC=C(C)C)ccc1OCC=C(C)C | 0 | 70 | >80 | >80 | >80 | 83.3 | 61.5 | 23.6 | – | –
16 | COc1cc(/C=C/Cc2ccc(OC)c(O)c2O)ccc1OC(C)=O | 10 | 60 | >80 | >80 | >80 | 100 | 74.6 | 37.6 | – | –
17 | COc1cccc(O)c1C/C=C/c1ccccc1 | 18.3 | 60 | >80 | >80 | >80 | 100 | 70.5 | 43.7 | – | –
18 | COc1ccc(C/C=C/c2ccccc2)c(OCC=C(C)C)c1 | 0 | 70 | >80 | >80 | >80 | 91.7 | 67.8 | 29.9 | – | –
19 | COc1cccc(OCC=C(C)C)c1C/C=C/c1ccccc1 | 0 | 70 | >80 | >80 | >80 | 92.7 | 68.9 | 30.8 | – | –
20 | COc1cc(OCC=C(C)C)ccc1C/C=C/c1ccccc1 | 0 | 70 | >80 | >80 | >80 | 87.6 | 65.2 | 29.3 | – | –
21 | COc1ccc(C/C=C/c2ccccc2)c(O)c1OCC=C(C)C | 0 | 70 | >80 | >80 | >80 | 90.8 | 65.6 | 30.6 | – | –
22 | COc1cc(/C=C/Cc2ccc(OC)c(OCC=C(C)C)c2O)ccc1OCC=C(C)C | 0 | 70 | >80 | >80 | >80 | 89.1 | 68.6 | 27.5 | 87 | 53
23 | COc1ccc(C/C=C/c2ccccc2)c(OCC=C(C)C)c1O | 0 | 70 | >80 | >80 | >80 | 90.6 | 64.5 | 27.6 | – | –
24 | COc1c(C/C=C/c2ccccc2)ccc(OCC=C(C)C)c1OCC=C(C)C | 0 | 70 | >80 | >80 | >80 | 88.9 | 64.5 | 22.6 | – | 30
25 | COc1c(O)ccc(C/C=C/c2ccccc2)c1OC | 12.5 | 60 | >80 | >80 | >80 | 100 | 74 | 44.3 | – | –
26 | COc1ccc(C/C=C/c2ccccc2)c(OC)c1OC | 14.2 | 60 | >80 | >80 | >80 | 100 | 76.6 | 41.5 | – | –
27 | COc1ccc(C/C=C/c2ccccc2)c(OCC=C(C)C)c1OCC=C(C)C | 0 | 70 | >80 | >80 | >80 | 88.6 | 62.2 | 24.6 | – | –
28 | COc1cc(/C=C/C(=O)CC(=O)/C=C/c2ccc(O)c(OC)c2)ccc1O [CURCUMIN] | 0 | 60 | >80 | >80 | >80 | 100 | 81.7 | 22.8 | – | –
29 | COc1c(C/C=C/c2ccccc2)ccc(O)c1O [HYDROXYOBUSTYRENE] | 10.2 | 60 | >80 | >80 | >80 | 100 | 71 | 41.3 | – | –
